Activity calls are given as the source filed them.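 How the source made its calls, unless noted: active means NADPH fluorescence slope more negative than the mean of all samples by about 3 SD, 99.7% confidence; inactive means the rest.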
How the values were obtained:
[1] = inhibitors of TNFa-induced NFkB p65 translocation, primary screen, imaging, HUVEC, MLSMR starter and 10KST1 sets (AID 438;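 active means inhibition above 20% together with a positive visual image hit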;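 further: compound added about 3h40 before a 20 min TNFalpha stimulation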;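 on inhibition: signal is the nuclear over cytoplasmic p65 intensity ratio per well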); conditions: HUVEC TNFa-induced p65 nuclear translocation; cell count: measured here: nuclei count (cytotoxicity indicator), at 2.08 µM; inhibition: at 2 µM, stronger effect = higher value, 0% TNFa-plus-vehicle, 100% no-TNFa wells
[2] = inhibitors of mutant huntingtin aggregation, primary screen, imaging, exon1htt(103Q)mCFP cells, high-content imaging (AID 483;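 active means visual image review flags a hit and inhibition of aggregation exceeds 20%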;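 further: compound exposure lasted 3 days before fixation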;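 on nuclei count: percent of the per-plate median nuclei count of sample wells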); conditions: exon1htt(103Q)mCFP cell line, aggregate imaging, at 2 µM; inhibition of aggregation: stronger effect = higher value; nuclei count: measured here: cell count, toxicity
[3] = inhibitors of E-selectin induction by TNFa, primary screen, imaging, HUVEC, immunofluorescence, MLSMR starter and 10KST1 sets (AID 487;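 active means visually confirmed hit in the image check and inhibition above 20%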;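 on inhibition: signal is fraction of cell area covered by stained E-selectin grains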;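 on nuclei count: 100% = median nuclei count of all wells on the same plate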); conditions: HUVEC TNFalpha-induced E-selectin immunofluorescence imaging, at 2 µM; inhibition: stronger effect = higher value; nuclei count: measured here: cell number, toxicity
[4] = biological target: Voltage-gated potassium channel subunit beta-2 (Rattus norvegicus) (UniProt P62483); assay: KvBeta enzyme negative modulators, primary screen, biochemical, NADPH fluorescence (AID 622;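 active means fluorescence slope higher than the sample average by over 3 SD, cut at about -0.22 in these data, passing the limit was not always enough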;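 further: slope of raw intensity against log time taken from 70 to 1610 s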); conditions: recombinant KvBeta, 4-cyanobenzaldehyde reduction, at 10 µM, stronger effect = higher value
[5] = biological target: Voltage-gated potassium channel subunit beta-2 (Rattus norvegicus) (UniProt P62483); assay: KvBeta positive modulators, primary screen, biochemical, NADPH fluorescence (AID 623); conditions: Recombinant KvBeta, NADPH fluorescence decrease slope, 10 min; at 10 µM; stronger effect = lower value;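 further: fluorescence intensity change per second fitted from 20 to 320 s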
[6] = biological target: Muscarinic acetylcholine receptor M4 (Homo sapiens) (UniProt P08173); assay: compounds altering M4/GIRK thallium flux, either direction, primary screen, M4 allosteric agonist project, cell-based, HEK293 M4/GIRK, BTC-AM (AID 625;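 active means fluorescence slope after compound addition differing from the mean of all tested samples at 99.7% confidence, mostly higher but some lower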;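 further: thallium influx through GIRK channels coupled to M4 in HEK293 cells with BTC-AM dye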); conditions: at 10 µM, actives lie on both sides
Summary of the method: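 assay system = HEK293 cells with M4 receptor and GIRK channels | medium = pH 7.3 thallium assay buffer | doses = 10 µM final, single point | timing = cells overnight at 37 °C, BTC-AM loading 1 h, reads 2 min total | signal = BTC-AM fluorescence, 1 Hz kinetic reads | read-out = post-addition slope, 15–24 s, of baseline-normalized fluorescence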

[7] = inhibitors of Sendai virus-induced IRF3 signaling, primary screen, TLR/RLR signaling modifier project, cell-based, Sendai virus stimulus, luciferase, 10K MLSCN set (AID 602276;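 active means inhibition at or above 50% at 10 µM; inactive means inhibition below 50%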;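 further: firefly luciferase from ISG56 promoter only with Renilla not read in this screen; 0% = Sendai virus plus DMSO and 100% = medium plus DMSO without virus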); conditions: HEK293 RL24 IRF3 luciferase reporter, at 10 µM, stronger effect = higher value
[8] = inhibitors of poly I:C-induced TLR3 signaling, primary screen, cell-based, poly I:C stimulus, luciferase, 10K MLSCN set (AID 602277;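 active means inhibition of the reporter signal at or above 50%; inactive means inhibition below 50%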); conditions: HEK293-TLR3 RL24 IRF3 luciferase reporter, at 10 µM, stronger effect = higher value

Muscarinic acetylcholine receptor M4 (Homo sapiens), sequence (P08173 whole entry, looked up): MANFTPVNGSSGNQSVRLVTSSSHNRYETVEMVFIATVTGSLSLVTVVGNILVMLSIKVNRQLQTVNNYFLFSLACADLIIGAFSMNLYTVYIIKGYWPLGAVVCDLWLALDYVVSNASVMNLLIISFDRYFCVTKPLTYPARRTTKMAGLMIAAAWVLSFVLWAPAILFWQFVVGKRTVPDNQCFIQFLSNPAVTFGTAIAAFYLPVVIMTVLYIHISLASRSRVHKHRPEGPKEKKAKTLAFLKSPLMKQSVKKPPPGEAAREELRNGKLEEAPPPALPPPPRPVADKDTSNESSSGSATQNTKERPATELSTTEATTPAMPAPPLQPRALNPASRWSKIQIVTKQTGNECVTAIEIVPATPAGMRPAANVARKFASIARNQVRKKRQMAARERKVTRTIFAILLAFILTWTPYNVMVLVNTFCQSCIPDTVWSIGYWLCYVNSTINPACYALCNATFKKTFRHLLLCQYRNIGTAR
Voltage-gated potassium channel subunit beta-2 (Rattus norvegicus), sequence (P62483 whole entry, looked up): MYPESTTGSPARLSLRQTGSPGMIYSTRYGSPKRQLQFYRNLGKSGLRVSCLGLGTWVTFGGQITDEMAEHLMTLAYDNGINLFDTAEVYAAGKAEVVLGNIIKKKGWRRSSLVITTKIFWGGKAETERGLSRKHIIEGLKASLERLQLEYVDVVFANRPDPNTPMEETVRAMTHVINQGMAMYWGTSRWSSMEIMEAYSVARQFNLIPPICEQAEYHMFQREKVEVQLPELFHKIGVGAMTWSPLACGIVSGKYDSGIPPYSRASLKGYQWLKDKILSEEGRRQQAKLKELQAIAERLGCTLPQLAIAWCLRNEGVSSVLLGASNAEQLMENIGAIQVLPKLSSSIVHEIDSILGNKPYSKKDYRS

In the case of `COc1ccccc1NC1=NC2(CCCC2)N=C(N)N1`, the cell count [1] is reported as 313, the inhibition [1] is reported as -9.5% (inactive) and the inhibition of aggregation [2] is reported as -26.7% (inactive). The nuclei count [2] was 115%, the inhibition [3] was 18% (inactive) and the nuclei count [3] was 124%. The fluorescence slope [4] was -0.569 (inactive), the NADPH fluorescence slope [5] was -6.5e-06 (inactive) and the fluorescence slope [6] was 0.00551 (inactive). The inhibition [7] was 7.65% (inactive) and the inhibition [8] was 19.3% (inactive).

For `COC(=O)Nc1ccc(C)cc1NC(=O)OC`, the cell count [1] was 624, the inhibition [1] was -20.8% (inactive) and the inhibition of aggregation [2] was -13.1% (inactive). For the same compound, the nuclei count [2] was 98.6%, the inhibition [3] was 16% (inactive) and the nuclei count [3] was 86.5%. For the same compound, the fluorescence slope [4] was -0.574 (inactive), the NADPH fluorescence slope [5] was 2.5e-05 (inactive) and the fluorescence slope [6] was 0.00692 (inactive). The inhibition [7] was -9.05% (inactive) and the inhibition [8] was -6.68% (inactive).

For `Cc1cc2c(s1)c1cnn(CC(=O)NCCc3ccccc3)c(=O)c1n2C`, the cell count [1] was 279, the inhibition [1] was 17.5% (inactive) and the inhibition of aggregation [2] was -21.4% (inactive). For the same compound, the nuclei count [2] was 104%, the inhibition [3] was -76.9% (inactive) and the nuclei count [3] was 102%. The fluorescence slope [4] was -0.236 (inactive), the NADPH fluorescence slope [5] was -7.6e-06 (inactive) and the fluorescence slope [6] was 0.00662 (inactive). For the same compound, the inhibition [7] was 15.1% (inactive) and the inhibition [8] was -1.81% (inactive).

In the case of `CCC(c1nnnn1CCOC)N(Cc1ccc(C)cc1)Cc1cc2cc(OC)ccc2[nH]c1=O` (configuration not stated), the cell count [1] is reported as 519, the inhibition [1] is reported as 1.9% (inactive) and the inhibition of aggregation [2] is reported as 11.8% (inactive). For the same compound, the nuclei count [2] was 99.2%, the inhibition [3] was -127% (inactive) and the nuclei count [3] was 134%. For the same compound, the fluorescence slope [4] was -0.565 (inactive), the NADPH fluorescence slope [5] was -5.3e-05 (inactive) and the fluorescence slope [6] was 0.00576 (inactive). For the same compound, the inhibition [7] was 19% (inactive) and the inhibition [8] was 27.8% (inactive).

With `CCc1nnc(NC(=O)C2CCN(c3nccc(C)n3)CC2)s1` the cell count [1] was 533, the inhibition [1] was 0.5% (inactive) and the inhibition of aggregation [2] was 0.2% (inactive). For the same compound, the nuclei count [2] was 103%, the inhibition [3] was -13.3% (inactive) and the nuclei count [3] was 96.9%. The fluorescence slope [4] was -0.317 (inactive), the NADPH fluorescence slope [5] was -3.6e-05 (inactive) and the fluorescence slope [6] was 0.00544 (inactive). For the same compound, the inhibition [7] was 11% (inactive) and the inhibition [8] was 14.7% (inactive).

For `CCOC(=O)c1nnn(-c2nonc2NC(C)=O)c1C`, the cell count [1] was 323, the inhibition [1] was 6.5% (inactive) and the inhibition of aggregation [2] was -14.1% (inactive). For the same compound, the nuclei count [2] was 98.9%, the inhibition [3] was -39.1% (inactive) and the nuclei count [3] was 93.3%. For the same compound, the fluorescence slope [4] was -0.58 (inactive), the NADPH fluorescence slope [5] was -1.6e-05 (inactive) and the fluorescence slope [6] was 0.00665 (inactive). The inhibition [7] was 17.3% (inactive) and the inhibition [8] was 14% (inactive).

With `N#C/C(C(=O)N1CCOCC1)=C1/SC=C(c2ccccc2)N1c1ccccc1` the cell count [1] was 327, the inhibition [1] was -5.5% (inactive) and the inhibition of aggregation [2] was 13.8% (inactive). For the same compound, the nuclei count [2] was 96.2%, the inhibition [3] was -118% (inactive) and the nuclei count [3] was 118%. For the same compound, the fluorescence slope [4] was -0.277 (inactive), the NADPH fluorescence slope [5] was -3e-05 (inactive) and the fluorescence slope [6] was 0.00553 (inactive). The inhibition [7] was 12.4% (inactive) and the inhibition [8] was 26.4% (inactive).
